Where only a bound is given, the exact number is not on record here.

Test system in one data set: not listed separately
As to the kind of experiment: (§1) Cytotoxicity against hamster BHK-21 cells incubated for 4 days by MTS assay. It is filed as toxicity, cell-based, Mesocricetus auratus. The settings on record: BHK-21 cells, time 4 day. Background: Formazan colour is commonly taken as a measure of viable cells.
As usually defined, the CC50 is the concentration giving 50% cytotoxicity. `O=c1nc(NCCO)ccn1[C@@H]1O[C@H](CO)[C@@H](O)[C@H]1O` displayed a CC50 at 96 h of 100 µM.

The subject of the next data set is BHK-21. Described as §1. It is filed as toxicity, cell-based, Mesocricetus auratus. The settings on record: bhk-21, 96 h, time 4 day.
Compound `CC(C)C(=O)OC[C@H]1O[C@@H](n2ccc(NO)nc2=O)[C@H](O)[C@@H]1O` [MOLNUPIRAVIR] came in with a cytotoxic concentration (CC50) of 42.2 µM.

The compound `O=c1nc(NO)ccn1[C@@H]1O[C@H](CO)[C@@H](O)[C@H]1O` [N-HYDROXYCYTIDINE] had a CC50 of 5.75 µM.

`NC(=O)c1ncn([C@@H]2O[C@H](CO)[C@@H](O)[C@H]2O)n1` [RIBAVIRIN] yielded a CC50 of 5.46 µM.

In the next data set the test system is Vero. The data set is described as follows: (§2) Cytotoxicity against African green monkey Vero cells assessed as reduction in cell viability incubated for 24 hrs by MTT assay. It is filed as toxicity, cell-based. Conditions: chlorocebus sabaeus, vero, 24 h. In short, it runs like this:
(§3)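 Viability of non-infected or infected cells (Vero CCL-81 or MDCK CCL-34) measured by MTT; CC50 calculated by nonlinear regression.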
`O=c1nc(NO)ccn1[C@@H]1O[C@H](CO)[C@@H](O)[C@H]1O` [N-HYDROXYCYTIDINE]: the CC50 was 16.5 µM.

Test system in another data set: not listed separately
Described as §2. The class given is toxicity, cell-based. The settings on record: chlorocebus sabaeus, Vero cells. In short, it runs like this:
as §3
Turning to `CCC(CC)COC(=O)[C@H](C)N[P@](=O)(OC[C@H]1O[C@@](C#N)(c2ccc3c(N)ncnn23)[C@H](O)[C@@H]1O)Oc1ccccc1`, the cytotoxic concentration (CC50) at 24 h is greater than 100 µM.

As for `O=c1nc(NCCO)ccn1[C@@H]1O[C@H](CO)[C@@H](O)[C@H]1O`, the 50% cytotoxic concentration (CC50) at 24 h is greater than 100 µM.

Another data set deals with dengue virus type 2. As to the kind of experiment: Antiviral activity against Dengue virus 2 infected in hamster BHK-21 cells incubated for 48 hrs by renilla luciferase based assay. It is filed as functional, organism-based. Conditions: BHK-21, 48 h. In short, it runs like this:
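DENV-2 replicon-bearing BHK-21 cells (DENV2-BHK); replication read out with a Renilla luciferase assay system; EC50 calculated by nonlinear regression.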
As a reminder, the EC50 is the midpoint of the concentration-response curve. For `O=c1nc(NCCO)ccn1[C@@H]1O[C@H](CO)[C@@H](O)[C@H]1O`, a half-maximal effect (EC50) was put at 100 µM.

As to `CC(C)C(=O)OC[C@H]1O[C@@H](n2ccc(NO)nc2=O)[C@H](O)[C@@H]1O` [MOLNUPIRAVIR], the EC50 was determined as 23.4 µM.

`O=c1nc(NO)ccn1[C@@H]1O[C@H](CO)[C@@H](O)[C@H]1O` [N-HYDROXYCYTIDINE] showed a half-maximal effective concentration (EC50) of 2.84 µM.

The compound `NC(=O)c1ncn([C@@H]2O[C@H](CO)[C@@H](O)[C@H]2O)n1` [RIBAVIRIN] displayed an EC50 of 1.16 µM.

A further data set deals with Influenza A virus. As to the kind of experiment: Antiviral activity against Influenza A virus A/Hong Kong/8/68 (H3N2) infected in MDCK cells assessed as reduction in virus-induced cytopathic effect pre-infected with cells for 1 hrs followed by compound addition and measured after 3 days by fluorescein diacetate-based cell viability assay.
Conditions: not given
The class given is functional, organism-based. A general note: Cytopathic effects are the visible damage that an infection or toxin causes in cultured cells.
Consider `NC(=O)c1nc(F)cnc1O`, for which the concentration for a half-maximal effect (EC50) was found to be 8.5 µM.

Regarding `O=c1nc(NCCO)ccn1[C@@H]1O[C@H](CO)[C@@H](O)[C@H]1O`, the EC50 is greater than 100 µM.

Consider `NC12CC3CC(CC(C3)C1)C2` [AMANTADINE], for which the EC50 turned out to be 6.4 µM.

With `CC(C)C(=O)OC[C@H]1O[C@@H](n2ccc(NO)nc2=O)[C@H](O)[C@@H]1O` [MOLNUPIRAVIR], the EC50 was 6 µM.

Take `O=c1nc(NO)ccn1[C@@H]1O[C@H](CO)[C@@H](O)[C@H]1O` [N-HYDROXYCYTIDINE]: the EC50 is 2.3 µM.

Another data set concerns MDCK. As to the kind of experiment: (§4) Cytotoxicity against MDCK cells assessed as reduction in cell viability measured for 48 hrs by MTT assay. The settings on record: dog, mdck, 48 h. It is filed as toxicity, cell-based, Canis lupus familiaris. In short, it runs like this: as §3
Turning to `O=c1nc(NO)ccn1[C@@H]1O[C@H](CO)[C@@H](O)[C@H]1O` [N-HYDROXYCYTIDINE], the CC50 is greater than 100 µM.

Test system in the next data set: not listed separately
Described as §4. It is filed as toxicity, cell-based, Canis lupus familiaris. The settings on record: dog, MDCK cells. In short, it runs like this:
as §3
`O=c1nc(NCCO)ccn1[C@@H]1O[C@H](CO)[C@@H](O)[C@H]1O`: the 50% cytotoxic concentration (CC50) at 48 h was greater than 100 µM.

`NC(=O)c1ncn([C@@H]2O[C@H](CO)[C@@H](O)[C@H]2O)n1` [RIBAVIRIN]: the CC50 at 48 h is greater than 100 µM.

The next data set has as its system Influenza B virus. As to the kind of experiment: Antiviral activity against Influenza B virus B/Lee/40 infected in MDCK cells assessed as reduction in virus-induced cytopathic effect pre-infected with cells for 1 hrs followed by compound addition and measured after 3 days by fluorescein diacetate-based cell viability assay. The class given is functional, organism-based. The settings on record: B/Lee/40, MDCK.
With `NC(=O)c1nc(F)cnc1O`, the EC50 was 7.6 µM.

As for `O=c1nc(NCCO)ccn1[C@@H]1O[C@H](CO)[C@@H](O)[C@H]1O`, the EC50 was greater than 100 µM.

For the compound `NC12CC3CC(CC(C3)C1)C2` [AMANTADINE], the EC50 is greater than 100 µM.

As for `CC(C)C(=O)OC[C@H]1O[C@@H](n2ccc(NO)nc2=O)[C@H](O)[C@@H]1O` [MOLNUPIRAVIR], the EC50 is 23.8 µM.

In the case of `O=c1nc(NO)ccn1[C@@H]1O[C@H](CO)[C@@H](O)[C@H]1O` [N-HYDROXYCYTIDINE], the EC50 was less than 1.2 µM.

For the compound `NC(=O)c1ncn([C@@H]2O[C@H](CO)[C@@H](O)[C@H]2O)n1` [RIBAVIRIN], the concentration for a half-maximal effect (EC50) came out at 33.3 µM.

The test system of the next data set is Influenza A virus. The data set is described as follows: Antiviral activity against Influenza A virus A/Puerto Rico/8/34 (H1N1) infected in MDCK cells assessed as reduction in virus-induced cytopathic effect pre-infected with cells for 1 hrs followed by compound addition and measured after 3 days by fluorescein diacetate-based cell viability assay. It is filed as functional, organism-based.
Conditions: not given
Turning to `NC(=O)c1nc(F)cnc1O`, the half-maximal effective concentration (EC50) worked out at 3.2 µM.

As for `O=c1nc(NCCO)ccn1[C@@H]1O[C@H](CO)[C@@H](O)[C@H]1O`, the 50% effective concentration (EC50) was greater than 100 µM.

Regarding `NC12CC3CC(CC(C3)C1)C2` [AMANTADINE], the EC50 was greater than 100 µM.

With `CC(C)C(=O)OC[C@H]1O[C@@H](n2ccc(NO)nc2=O)[C@H](O)[C@@H]1O` [MOLNUPIRAVIR], the concentration for a half-maximal effect (EC50) was 6.6 µM.

As for `O=c1nc(NO)ccn1[C@@H]1O[C@H](CO)[C@@H](O)[C@H]1O` [N-HYDROXYCYTIDINE], the EC50 came to 1.7 µM.

A further data set relates to SARS-CoV-2. As to the kind of experiment: Antiviral activity against SARS-CoV-2 (hCoV-19/Korea/KCDC-06/2020) infected in African green monkey Vero cells preincubated with cells for 24 hrs followed by viral infection and measured after 24 hrs by DAPI-staining based fluorescence assay. The class given is functional, organism-based. The settings on record: Severe acute respiratory syndrome coronavirus 2, hCoV-19/Korea/KCDC-06/2020, Vero.
The compound `O=c1nc(NCCO)ccn1[C@@H]1O[C@H](CO)[C@@H](O)[C@H]1O` gave an EC50 greater than 100 µM.

`CC(C)C(=O)OC[C@H]1O[C@@H](n2ccc(NO)nc2=O)[C@H](O)[C@@H]1O` [MOLNUPIRAVIR] displayed an EC50 of 11.8 µM.

Take `O=c1nc(NO)ccn1[C@@H]1O[C@H](CO)[C@@H](O)[C@H]1O` [N-HYDROXYCYTIDINE]: the concentration for a half-maximal effect (EC50) is greater than 16.5 µM.
